Test results: ChEMBL document CHEMBL4033616, “Identification of spirobisnaphthalene derivatives with anti-tumor activities from the endophytic fungus Rhytidhysteron rufulum AS21B” (Bioorg Med Chem, 2017)
pIC50: −log10 of the molar value.

Columns and labels:
NCI-H1975 = experiment: Cytotoxicity against human NCI-H1975 cells assessed as decrease in cell viability after 72 hrs by CellTiter-Glo assay; format: functional, cell-based; conditions: NCI-H1975, 72 h
Method in brief: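 NSCLC H1975 cells grown to exponential phase in RPMI 1640 with 10% (v/v) fetal calf serum, humidified 5% CO2. Seeded cells were exposed to compounds at the indicated concentrations for 72 h at 37 °C. Viability was read as the ATP level in living cells (CellTiter-Glo).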

Ramos = experiment: Cytotoxicity against human Ramos cells assessed as decrease in cell viability after 24 hrs by CellTiter-Glo assay; format: functional, cell-based
Method in brief: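 Human lymphoma Ramos cells, expanded to exponential growth in RPMI 1640 plus 10% (v/v) fetal calf serum under humidified 5% CO2. Seeded cells were treated with compounds at the indicated concentrations, 37 °C, 24 h. Viability was measured from the cellular ATP level with the CellTiter-Glo kit.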

Row | SMILES | pIC50 (NCI-H1975) | pIC50 (Ramos)
1 | O=C1C2=CCCC3(Oc4cccc5cccc(c45)O3)[C@@H]2[C@H](O)[C@@H]2O[C@H]12 | 5.14 | 4.75
2 | O=C1CC[C@]23Oc4ccc(O)c5c4[C@@](C=CC5=O)(Oc4cccc1c42)O3 | < 4.00 | 4.08
3 | O=C1CCC2(Oc3cccc4cccc(c34)O2)c2cccc(O)c21 [PALMARUMYCIN CP2] | < 4.00 | 4.74
4 | CC(=O)O[C@@H]1C=CC(=O)C2=CCCC3(Oc4cccc5cccc(c45)O3)[C@@H]21 | 6.60 | 7.74
5 | O=C1C=C[C@@H](O)[C@@H]2C1=CCCC21Oc2cccc3cccc(c23)O1 | 5.93 | 7.32
6 | CO[C@@H]1CC(=O)C2=CCCC3(Oc4cccc5cccc(c45)O3)[C@@H]2[C@@H]1O | 4.99 | 6.34
7 | C=CC(=O)N1CCC[C@@H](n2nc(-c3ccc(Oc4ccccc4)cc3)c3c(N)ncnc32)C1 [IBRUTINIB] | – | 4.54
8 | CO[C@H]1CCC2(Oc3cccc4cccc(c34)O2)C2=C1C(=O)C=CC2=O | < 4.00 | 4.50
9 | O=C1CCC(O)c2cccc(O)c21 (stereo unspecified) [4,8-DIHYDROXY-1-TETRALONE] | 4.30 | 4.64
10 | CN(C)C/C=C/C(=O)Nc1cc2c(Nc3ccc(F)c(Cl)c3)ncnc2cc1O[C@H]1CCOC1 [AFATINIB] | 5.71 | –
11 | O=C1C=C[C@]2(Oc3cccc4c(O)ccc(c34)O2)c2ccccc21 | < 4.00 | 4.82
12 | Oc1cccc2c1[C@@H](O)CCC21Oc2cccc3cccc(c23)O1 | < 4.00 | < 4.00
13 | O=C1CCC2(Oc3cccc4cccc(c34)O2)c2c(O)ccc(O)c21 [PALMARUMYCIN CP17] | < 4.00 | 4.48
14 | O[C@H]1[C@@H]2[C@H]([C@@H](O)CCC23Oc2cccc4cccc(c24)O3)[C@@H](O)C[C@@H]1O | < 4.00 | < 4.00
